Laboratory results taken from ChEMBL document CHEMBL1142138, “Development of a novel dicistronic reporter-selectable hepatitis C virus replicon suitable for high-throughput inhibitor screening” (Antimicrob Agents Chemother, 2007).

Tests used:
[1] = target: RNA-directed RNA polymerase (Hepacivirus hominis, UniProt O39930); experiment: Inhibition of recombinant HCV 1b BK NS5B polymerase by primer/template-directed transcription assay; set-up: species or system Hepatitis C virus subtype 1b
Procedure, shortened: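 Recombinant genotype 1b (strain BK) NS5B with biotin-dG12 primer (5 pmol) and poly(rC)300 template (0.5 pmol). Enzyme-started, 30 min at 30°C, EDTA stop, DEAE filter capture, scintillation counting. Final DMSO 1%. IC50 fitted from triplicate cpm.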

Hepatitis C virus [2] = experiment: Antiviral activity against HCV 1b con1 in dual-reporter HCV replicon Huh7 cells by measuring hRLuc reporter activity after 72 hrs; format: functional, organism-based, Hepacivirus hominis; conditions: genotype 1b con1, Huh-7, 72 h
Procedure, shortened: (§1)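 Replicon cells seeded at 2 x 10^4/well in DMEM without selection antibiotics. Eight threefold serial compound dilutions added, final 320 to 0.1 µM (IFN 10 to 0.003 IU/ml). After 3 days at 37°C, medium removed and hRLuc activity read with a dual-luciferase reporter kit. Percent inhibition was taken relative to compound-free control and EC50 derived.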

[3] = Cytotoxicity against dual-reporter HCV replicon Huh7 cells by measuring FLuc reporter activity after 72 hrs; format: cell-based, Huh-7; conditions: human
Procedure, shortened: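 DDR cells carry a nuclear FLuc reporter. They were seeded at 2 x 10^4/well without selection antibiotics and given eight threefold compound dilutions, final 320 to 0.1 µM. After 3 days, medium was removed and FLuc read with a dual-luciferase kit. Percent inhibition was calculated versus compound-free control.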

[4] = Cytotoxicity against dual-reporter HCV replicon Huh7 cells by measuring XTT end points after 72 hrs; format: cell-based, Huh-7; conditions: human
Procedure, shortened: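 Cells were seeded at 2 x 10^4/well without selection antibiotics and exposed to eight threefold dilutions, final 320 to 0.1 µM, for 3 days. XTT (final 200 µg/ml) and phenazine methosulfate (final 1 mM) were then added. After 4 h, formazan was read at 450 nm against a 650 nm reference, and percent inhibition calculated versus control.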

[5] = Selectivity index, CC50 for dual-reporter HCV replicon Huh7 cells to EC50 against HCV 1 in dual-reporter HCV replicon Huh7 cells; format: functional, Huh-7
Procedure, shortened: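 Dual-reporter replicon cells: hRLuc from the replicon, FLuc in the nucleus. Seeded at 2 x 10^4/well without selection antibiotics, then eight threefold compound dilutions (final 320 to 0.1 µM). After 3 days, XTT/PMS for 4 h read at 450/650 nm, then FLuc and hRLuc luminescence. Percent inhibition calculated from the luciferase and XTT signals. Index = CC50/EC50.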

Hepatitis C virus [6] = experiment: Antiviral activity against HCV 1b con1 in dicistronic reporter selectable HCV replicon Huh7 cells assessed as inhibition of HCV RNA after 72 hrs by RT-PCR; format: functional, organism-based, Hepacivirus hominis; conditions: genotype 1b con1, Huh-7, 72 h
Procedure, shortened: (§2)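 Cells were then PBS-washed and total RNA extracted. HCV RNA and GAPDH mRNA were quantified by TaqMan RT-PCR against standard curves, and HCV was normalized to GAPDH at each concentration. Percent inhibition was computed versus DMSO-treated wells, giving EC50. Reactions were also run without reverse transcriptase.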

Hepatitis C virus [7] = experiment: Antiviral activity against HCV 1b con1 in HCV 1b in dicistronic reporter selectable HCV replicon Huh7 cells by measuring hRLuc reporter activity after 72 hrs; format: functional, organism-based, Hepacivirus hominis; conditions: genotype 1b con1, Huh-7, 72 h; procedure, shortened: as §1
Hepatitis C virus [8] = experiment: Antiviral activity against HCV 1b con1 in dual-reporter HCV replicon Huh7 cells assessed as inhibition of HCV RNA after 72 hrs by RT-PCR; format: functional, organism-based, Hepacivirus hominis; conditions: genotype 1b con1, Huh-7, 72 h; procedure, shortened: as §2

RNA-directed RNA polymerase, sequence (O39930 whole entry): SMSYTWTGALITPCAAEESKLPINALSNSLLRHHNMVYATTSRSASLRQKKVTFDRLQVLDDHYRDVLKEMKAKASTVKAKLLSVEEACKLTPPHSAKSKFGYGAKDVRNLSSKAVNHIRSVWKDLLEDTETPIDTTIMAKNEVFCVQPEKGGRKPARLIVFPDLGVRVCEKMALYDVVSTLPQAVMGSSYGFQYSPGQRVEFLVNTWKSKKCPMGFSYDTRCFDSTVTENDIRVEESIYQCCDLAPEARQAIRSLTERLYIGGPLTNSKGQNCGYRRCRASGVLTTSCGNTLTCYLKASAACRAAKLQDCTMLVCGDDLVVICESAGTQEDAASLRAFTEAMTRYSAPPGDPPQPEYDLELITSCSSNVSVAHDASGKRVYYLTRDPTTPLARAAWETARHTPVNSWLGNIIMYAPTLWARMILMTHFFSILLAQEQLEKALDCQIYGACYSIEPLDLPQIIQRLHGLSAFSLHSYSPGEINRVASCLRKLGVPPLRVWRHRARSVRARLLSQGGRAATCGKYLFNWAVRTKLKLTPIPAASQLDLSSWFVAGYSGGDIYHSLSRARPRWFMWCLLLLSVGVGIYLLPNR

| IC50 [1] | EC50 (Hepatitis C virus [2]) | EC50 (Hepatitis C virus [6]) | EC50 (Hepatitis C virus [7]) | EC50 (Hepatitis C virus [8]) | Structure (SMILES) | CC50 at 72 h [3] | CC50 at 72 h [4] | Selectivity index [5] |
| --- | --- | --- | --- | --- | --- | --- | --- | --- |
| 0.014 µM | 1.7 µM | 2.4 µM | 3.3 µM | 3.2 µM | COc1cc(OC)c(CCC2(C3CCCC3)CC(O)=C(Sc3nc4nc(C)cc(C)n4n3)C(=O)O2)cc1Cl (stereo unspecified) | > 320 µM | > 320 µM | >188.2 |
|  | 115 µM |  |  |  | Cc1cc(SC2=C(O)OC(CCc3ccc(O)cc3)(C3CCCC3)CC2=O)c(C(C)(C)C)cc1N (stereo unspecified) | 116 µM | 242 µM | 0.9 |

| Structure (SMILES) | IC50 [1] | EC50 (Hepatitis C virus [2]) | EC50 (Hepatitis C virus [6]) | EC50 (Hepatitis C virus [7]) | EC50 (Hepatitis C virus [8]) | CC50 at 72 h [3] | CC50 at 72 h [4] | Selectivity index [5] |
| --- | --- | --- | --- | --- | --- | --- | --- | --- |
| OC[C@H]1O[C@@H](n2cnc3cc(Cl)c(Cl)cc32)[C@H](O)[C@@H]1O [DICHLORORIBOBENZIMIDAZOLE] |  | 34.1 µM |  |  |  | 60.7 µM | 40.4 µM | 0.7 |
